Results from ChEMBL document CHEMBL1155787, “Synthesis and biological evaluation of new disubstituted analogues of 6-methoxy-3-(3',4',5'-trimethoxybenzoyl)-1H-indole (BPR0L075), as potential antivascular agents” (Bioorg Med Chem, 2008).
Calls of active or inactive are those of the source. No cut-off for these calls is given here.

Columns and labels:
[1] = test system: B16; assay: Cytotoxicity against mouse B16 cells assessed as cell viability after 48 hrs by MTT test; type: functional, cell-based; settings: B16, 48 h
Procedure, shortened: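 Murine B16 melanoma cells grown in DMEM with 2 mM L-glutamine, 10% FBS and penicillin/streptomycin at 37 °C, 5% CO2. Cells plated at 5000/well. After 24 h, compound added in triplicate at final 0.25 ng/mL to 25 µg/mL in 10-fold dilutions (DMSO stock, 1% DMSO controls). IC50 from 3–7 independent triplicate experiments.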

[2] = test system: EA.hy 926; assay: Induction of morphological changes in human EA.hy 926 cells assessed as rounding up after 2 hrs; type: functional
Procedure, shortened: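 EA.hy 926 cells (HUVEC–A549 fusion line) grown in DMEM with 2 mM glutamine, 10% FBS and penicillin/streptomycin at 37 °C, 5% CO2. Plated at 5000 cells/well and exposed in triplicate to 10-fold dilutions for 2 h. Solvent control was 1% DMSO. Wells photographed at the centre. Value is the lowest concentration at which rounding up was seen.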

[3] = organism: Bos taurus; assay: Ratio of IC50 of drug to IC50 of colchicine for calf brain tubulin polymerization
Procedure, shortened: (§1)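 Calf brain tubulin purified by three assembly–disassembly cycles, used at a final 2–3 mg/mL in pH 6.6 buffer (0.1 M MES, 0.5 mM MgCl2, 2 mM EGTA, 1 mM GTP). Assembly followed by turbidity at 400 nm at 37 °C.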

[4] = Inhibition of tubulin polymerization; procedure, shortened: as §1

Compound	IC50 [1] [µM]	Activity [2] [µM]	Ratio IC50 [3]	Activity [3]	IC50 [4] [µM]
COc1cc(C(=O)c2c[nH]c3c(OS(C)(=O)=O)c(OC)ccc23)cc(OC)c1OC	0.17	0.013	2.7	–	–
COc1cc2c(C(=O)c3cc(OC)c(OC)c(OC)c3)c[nH]c2cc1OS(C)(=O)=O	32.4	28.71	–	inactive	–
COc1ccc2c(C(=O)c3cc(OC)c(OC)c(OC)c3)c[nH]c2c1	0.013	0.007	0.4	–	2.8
COc1cc2c(c(OC)c1OC)-c1ccc(OC)c(=O)cc1[C@@H](NC(C)=O)CC2 [COLCHICINE]	0.031	0.003	–	–	–
COc1cc2c(C(=O)c3cc(OC)c(OC)c(OC)c3)cn(S(=O)(=O)c3ccccc3)c2cc1OS(C)(=O)=O	3.14	1.3	18	–	–
COc1cc2[nH]cc(C(=O)c3cc(OC)c(OC)c(OC)c3)c2cc1OS(C)(=O)=O	13.7	14.35	–	inactive	–
COc1cc2c(cc1OS(C)(=O)=O)c(C(=O)c1cc(OC)c(OC)c(OC)c1)cn2S(=O)(=O)c1ccccc1	3.29	10.86	15	–	–
COc1cc2c(C(=O)c3cc(OC)c(OC)c(OC)c3)c[nH]c2cc1O	5.07	8.74	12	–	–
COc1ccc(/C=C\c2cc(OC)c(OC)c(OC)c2)cc1O [COMBRETASTATIN A4]	0.003	0.008	0.7	–	2.2
